The source made the active and inactive calls. The calls are words filed in the database; no cut-off is given here.
Legend:
Mus musculus [1] = experiment: Anticonvulsant activity against maximal electroshock (MES) induced seizures in mice 30 minutes after ip administration of 300 mg/kg; A=Active; format: functional, organism-based; set-up: dose 300 mg/kg
In short: (§1)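 Male Carworth Farms No. 1 mice were dosed ip with compound in 30% polyethylene glycol 400, at 30, 100 and 300 mg/kg and sometimes 600 mg/kg, and tested 30 min and 4 h later. A drop of 0.9% saline went in the eye, then 60-cycle AC at 50 mA was given for 0.2 s via corneal electrodes. Protection meant abolition of hind limb tonic extension.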

Mus musculus [2] = experiment: Anticonvulsant activity against maximal electroshock (MES) induced seizures in mice 4 hours after ip administration of 600 mg/kg; A=Active; format: functional, organism-based; set-up: dose 600 mg/kg; in short: as §1
Mus musculus [3] = experiment: Anticonvulsant activity against subcutaneous pentylenetetrazole induced convulsions in mice 30 min after ip administration of 600 mg/kg.; format: functional, organism-based; set-up: dose 600 mg/kg
In short: (§2)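 Male Carworth Farms No. 1 mice were dosed ip with compound in 30% PEG 400, at 30–600 mg/kg, and read at 30 min and 4 h. Pentylenetetrazole was given at 85 mg/kg as a 0.5% solution sc in the posterior midline. Protection meant no single episode of clonic spasms lasting at least 5 s over a 30-min observation.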

Mus musculus [4] = experiment: Anticonvulsant activity against subcutaneous pentylenetetrazole induced convulsions in mice 4 hr after ip administration of 600 mg/kg.; format: functional, organism-based; set-up: dose 600 mg/kg; in short: as §2
Mus musculus [5] = experiment: Compound was tested for toxicity by rotarod assay method in mice after intraperitoneal administration after 4 hours at 600 mg/kg; no activity; format: organism-based; set-up: dose 600 mg/kg, route intraperitoneal; settings: in vivo, ip
Mus musculus [6] = experiment: Compound was tested for toxicity by rotarod assay method in mice 30 min after ip administration of 600 mg/kg; no activity; format: organism-based; set-up: dose 600 mg/kg, route intraperitoneal; settings: in vivo, 0.5 h
Mus musculus [7] = experiment: Anticonvulsant activity against maximal electroshock (MES) induced seizures in mice 30 minutes after ip administration of 600 mg/kg; NA=No activity; format: functional, organism-based; set-up: dose 600 mg/kg; in short: as §1
Mus musculus [8] = experiment: Anticonvulsant activity against maximal electroshock (MES) induced seizures in mice 4 hours after ip administration of 600 mg/kg.; format: functional, organism-based; set-up: dose 600 mg/kg; in short: as §1
Mus musculus [9] = experiment: Anticonvulsant activity against subcutaneous pentylenetetrazole induced convulsions in mice 4 hours after ip administration of 600 mg/kg; No=No activity; format: functional, organism-based; set-up: dose 600 mg/kg; in short: as §2
Mus musculus [10] = experiment: Compound was tested for toxicity by rotarod assay method in mice 30 min after ip administration at 600 mg/kg; no activity; format: organism-based; set-up: dose 600 mg/kg, route intraperitoneal; settings: in vivo, 0.5 h
Mus musculus [11] = experiment: Compound was tested for toxicity by rotarod assay method in mice 4 hours after ip administration at 600 mg/kg; no activity; format: organism-based; set-up: dose 600 mg/kg, route intraperitoneal; settings: in vivo
Mus musculus [12] = experiment: Anticonvulsant activity against maximal electroshock (MES) induced seizures in mice 30 minutes after ip administration of 100 mg/kg; A=Active; format: functional, organism-based; set-up: dose 100 mg/kg; in short: as §1
Mus musculus [13] = experiment: Anticonvulsant activity against maximal electroshock (MES) induced seizures in mice 4 hours after ip administration of 300 mg/kg; A=Active; format: functional, organism-based; set-up: dose 300 mg/kg; in short: as §1
Mus musculus [14] = experiment: Anticonvulsant activity against sc pentylenetetrazole-induced convulsions in mice 30 minutes after ip administration of 300 mg/kg; A=Active; format: functional, organism-based; set-up: dose 300 mg/kg; in short: as §2
Mus musculus [15] = species: Mus musculus; experiment: Anticonvulsant activity against maximal electroshock (MES)-induced seizures in mice; format: functional; in short: as §1
[16] = Compound for toxicity by rotarod assay method in mice after administration; format: organism-based; settings: mouse, in vivo
In short: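 Neurologic deficit was tested in male Carworth Farms No. 1 mice 30 min and 4 h after ip dosing in 30% PEG 400, at 30–600 mg/kg. Each mouse was placed on a 1-in.-diameter knurled plastic rod turning at 6 rpm. Toxicity meant failing to stay on the rod for 1 min.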

Mus musculus [17] = experiment: Compound was tested for toxicity by rotarod assay method in mice 30 min after ip administration of 300 mg/kg; A=Active; format: organism-based; set-up: dose 300 mg/kg, route intraperitoneal; settings: in vivo, 0.5 h
Mus musculus [18] = experiment: Compound was tested for toxicity by rotarod assay method in mice 4 hours after ip administration of 600 mg/kg; A=Active; format: organism-based; set-up: dose 600 mg/kg, route intraperitoneal; settings: in vivo
Mus musculus [19] = experiment: Anticonvulsant activity against maximal electroshock (MES) induced seizures in mice 30 minutes after ip administration of 600 mg/kg; A=Active; format: functional, organism-based; set-up: dose 600 mg/kg; in short: as §1
Mus musculus [20] = experiment: Compound was tested for toxicity by rotarod assay method in mice 4 hours after ip administration of 600 mg/kg; NA=No activity; format: organism-based; set-up: dose 600 mg/kg, route intraperitoneal; settings: in vivo
Mus musculus [21] = experiment: Anticonvulsant activity against sc pentylenetetrazole induced convulsions in mice 4 hr after ip administration of 600 mg/kg; A=Active; format: functional, organism-based; set-up: dose 600 mg/kg; in short: as §2
Mus musculus [22] = experiment: Compound for anticonvulsant activity against maximal electroshock (MES)-induced seizures in mice after administration; format: functional; in short: as §1
Mus musculus [23] = experiment: Anticonvulsant activity against subcutaneous pentylenetetrazole induced convulsions in mice 4 hours after ip administration of 600 mg/kg; NA=No activity; format: functional, organism-based; set-up: dose 600 mg/kg; in short: as §2
Mus musculus [24] = experiment: Compound was tested for toxicity by rotarod assay method in mice 30 min after ip administration of 600 mg/kg; A=Active; format: organism-based; set-up: dose 600 mg/kg, route intraperitoneal; settings: in vivo, 0.5 h
Mus musculus [25] = experiment: Anticonvulsant activity against sc pentylenetetrazole induced convulsions in mice 30 minutes after ip administration of 600 mg/kg; A=Active; format: functional, organism-based; set-up: dose 600 mg/kg; in short: as §2
Mus musculus [26] = experiment: Anticonvulsant activity against maximal electroshock (MES) induced seizures in mice […] after ip administration of 600 mg/kg; NA=No activity; format: functional, organism-based; set-up: dose 600 mg/kg; in short: as §1

Compound | Anticonvulsant activity (Mus musculus [3]) | Anticonvulsant activity (Mus musculus [4]) | Anticonvulsant activity (Mus musculus [7]) | Anticonvulsant activity (Mus musculus [8]) | Anticonvulsant activity (Mus musculus [9]) | Toxicity (Mus musculus [10]) | Toxicity (Mus musculus [11]) | Toxicity (Mus musculus [20]) | further results
CCc1cccc(C(C)C)c1NC(=O)c1cccc(N)c1 | inactive | inactive |  |  |  |  |  |  | Anticonvulsant activity (Mus musculus [1]): Active; Anticonvulsant activity (Mus musculus [2]): Active; Toxicity (Mus musculus [5]): Not Active; Toxicity (Mus musculus [6]): Not Active
CC(C)c1ccccc1NC(=O)c1ccccc1N | inactive |  | inactive | inactive | inactive | Not Active | Not Active |  | 
Cc1ccccc1NC(=O)c1cccc(N)c1 |  | inactive |  |  |  |  |  |  | Anticonvulsant activity (Mus musculus [12]): Active; Anticonvulsant activity (Mus musculus [13]): Active; Anticonvulsant activity (Mus musculus [14]): Active; ED50 (Mus musculus [15]): 44.7 mg/kg; TD50 [16]: 109 mg/kg; Toxicity (Mus musculus [17]): Active; Toxicity (Mus musculus [18]): Active
Cc1cccc(C(C)C)c1NC(=O)c1ccccc1N | inactive | inactive |  | inactive |  |  |  | Not Active | Anticonvulsant activity (Mus musculus [19]): Active; Toxicity (Mus musculus [6]): Not Active
Nc1cccc(C(=O)Nc2ccccc2)c1 |  |  |  |  |  |  |  |  | Anticonvulsant activity (Mus musculus [12]): Active; Anticonvulsant activity (Mus musculus [13]): Active; Anticonvulsant activity (Mus musculus [21]): Active; Anticonvulsant activity (Mus musculus [14]): Active; Toxicity (Mus musculus [17]): Active; Toxicity (Mus musculus [18]): Active
Cc1cccc(C)c1NC(=O)c1ccc(N)cc1 [AMELTOLIDE] |  |  |  |  |  |  |  |  | ED50 (Mus musculus [22]): 2.6 mg/kg
Nc1ccccc1C(=O)Nc1ccccc1 | inactive |  |  | inactive |  |  |  | Not Active | Anticonvulsant activity (Mus musculus [1]): Active; Anticonvulsant activity (Mus musculus [23]): inactive; Toxicity (Mus musculus [24]): Active
Cc1ccc(NC(=O)c2cccc(N)c2)c(C)c1 | inactive |  | inactive | inactive | inactive | Not Active | Not Active |  | 
CCc1cccc(C(C)C)c1NC(=O)c1ccccc1N | inactive |  | inactive | inactive | inactive | Not Active | Not Active |  | 
Cc1ccc(NC(=O)c2ccccc2N)c(C)c1 |  | inactive |  |  |  |  |  | Not Active | Anticonvulsant activity (Mus musculus [19]): Active; Anticonvulsant activity (Mus musculus [2]): Active; Anticonvulsant activity (Mus musculus [25]): Active; Toxicity (Mus musculus [24]): Active
Cc1cccc(NC(=O)c2ccccc2N)c1C |  | inactive |  | inactive |  |  |  | Not Active | Anticonvulsant activity (Mus musculus [26]): inactive; Anticonvulsant activity (Mus musculus [25]): Active; Toxicity (Mus musculus [24]): Active
Cc1ccc(NC(=O)c2cccc(N)c2)cc1 | inactive | inactive |  |  |  |  |  |  | Anticonvulsant activity (Mus musculus [1]): Active; Anticonvulsant activity (Mus musculus [13]): Active; Toxicity (Mus musculus [6]): Not Active; Toxicity (Mus musculus [18]): Active
Cc1cc(C)cc(NC(=O)c2ccccc2N)c1 | inactive |  | inactive | inactive | inactive | Not Active | Not Active |  | 

Reference: ChEMBL document CHEMBL1123352, “Anticonvulsant activity of 2- and 3-aminobenzanilides” (J Med Chem, 1986)
